Reference: ChEMBL document CHEMBL5724801, “EUbOPEN Chemogenomics Library - Multiplex” (2024)
“And” between values parts separate entries of the source, which are not always exact repeats. Identical values can stand only once.

Tested on: U2OS
Assay: Multiplex assay against U2OS
Assay type: toxicity, cell-based
Details: human
Procedure, shortened: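 Four dyes were applied at seeding to live cells: Hoechst33342, BioTracker Green Microtubule Cytoskeleton Dye, MitoTracker Red and Annexin V Alexa Fluor 680. Imaging after compound addition used a CQ1 microscope at 37°C and 5% CO2. CellPathfinder machine-learning gating then sorted cells into Hoechst high-intensity objects or normal cells, normal cells into healthy, pyknosed or fragmented nuclei, and pyknosed cells into mitotic or apoptotic, with tubulin, mitochondrial-mass and membrane-permeability phenotypes given as per cents of healthy-nucleus cells.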

[1] = 12 h, 1 µM, compound concentration 1 uM
[2] = 12 h, 10 µM, compound concentration 10 uM
[3] = 24 h, 1 µM, compound concentration 1 uM
[4] = 24 h, 10 µM, compound concentration 10 uM
[5] = 48 h, 1 µM, compound concentration 1 uM
[6] = 48 h, 10 µM, compound concentration 10 uM

For `CSc1nc(NC2CCCC2)c([N+](=O)[O-])c(NC2CCCC2)n1` [GS-39783], the “Population Apoptotic (%)” value [1] was 82% and 80%, the “Population Fragmented Nuclei (%)” value [1] was 25% and 18% and the “Population Healthy Nuclei (%)” value [1] was 66% and 76%. For the same compound, the “Population Hoechst High Intensity Objects (%)” value [1] was 2% and 3%, the “Population Membrane Permeable-Phenotype (%)” value [1] was 4% and the “Population Mitochondria Different-Phenotype (%)” value [1] was 3% and 0%. For the same compound, the “Population Mitotic Cells (%)” value [1] was 17% and 20%, the “Population Normal (%)” value [1] was 97% and 96% and the “Population Pyknosed Nuclei (%)” value [1] was 8% and 5%. For the same compound, the “Population Tubulin-Different-Phenotype (%)” value [1] was 1%, the “Total Cell Count” value [1] was 209 and 96 and the “Population Apoptotic (%)” value [2] was 88% and 100%. For the same compound, the “Population Fragmented Nuclei (%)” value [2] was 30% and 19%, the “Population Healthy Nuclei (%)” value [2] was 63% and 75% and the “Population Hoechst High Intensity Objects (%)” value [2] was 3% and 1%. For the same compound, the “Population Membrane Permeable-Phenotype (%)” value [2] was 9%, the “Population Mitochondria Different-Phenotype (%)” value [2] was 5% and 0% and the “Population Mitotic Cells (%)” value [2] was 11% and 0%. For the same compound, the “Population Normal (%)” value [2] was 96% and 98%, the “Population Pyknosed Nuclei (%)” value [2] was 5% and 4% and the “Population Tubulin-Different-Phenotype (%)” value [2] was 4% and 6%. For the same compound, the “Total Cell Count” value [2] was 322 and 145, the “Population Apoptotic (%)” value [3] was 87% and 84% and the “Population Fragmented Nuclei (%)” value [3] was 22% and 20%. The “Population Healthy Nuclei (%)” value [3] was 64% and 68%, the “Population Hoechst High Intensity Objects (%)” value [3] was 2% and 1% and the “Population Membrane Permeable-Phenotype (%)” value [3] was 2% and 1%. The “Population Mitochondria Different-Phenotype (%)” value [3] was 1%, the “Population Mitotic Cells (%)” value [3] was 12% and 15% and the “Population Normal (%)” value [3] was 97% and 98%. For the same compound, the “Population Pyknosed Nuclei (%)” value [3] was 12% and 11%, the “Population Tubulin-Different-Phenotype (%)” value [3] was 1% and 0% and the “Total Cell Count” value [3] was 269 and 119. The “Population Apoptotic (%)” value [4] was 85% and 88%, the “Population Fragmented Nuclei (%)” value [4] was 26% and 18% and the “Population Healthy Nuclei (%)” value [4] was 66% and 75%. The “Population Hoechst High Intensity Objects (%)” value [4] was 2% and 3%, the “Population Membrane Permeable-Phenotype (%)” value [4] was 6% and 9% and the “Population Mitochondria Different-Phenotype (%)” value [4] was 6% and 2%. For the same compound, the “Population Mitotic Cells (%)” value [4] was 14% and 11%, the “Population Normal (%)” value [4] was 97% and 96% and the “Population Pyknosed Nuclei (%)” value [4] was 6% and 5%. For the same compound, the “Population Tubulin-Different-Phenotype (%)” value [4] was 4% and 5%, the “Total Cell Count” value [4] was 341 and 164 and the “Population Apoptotic (%)” value [5] was 88% and 92%. The “Population Fragmented Nuclei (%)” value [5] was 18% and 21%, the “Population Healthy Nuclei (%)” value [5] was 70% and 71% and the “Population Hoechst High Intensity Objects (%)” value [5] was 1% and 0%. For the same compound, the “Population Membrane Permeable-Phenotype (%)” value [5] was 3%, the “Population Mitochondria Different-Phenotype (%)” value [5] was 1% and the “Population Mitotic Cells (%)” value [5] was 11% and 7%. For the same compound, the “Population Normal (%)” value [5] was 98% and 100%, the “Population Pyknosed Nuclei (%)” value [5] was 11% and 7% and the “Population Tubulin-Different-Phenotype (%)” value [5] was 1% and 3%. The “Total Cell Count” value [5] was 382 and 185, the “Population Apoptotic (%)” value [6] was 89% and 85% and the “Population Fragmented Nuclei (%)” value [6] was 23% and 12%. For the same compound, the “Population Healthy Nuclei (%)” value [6] was 67% and 81%, the “Population Hoechst High Intensity Objects (%)” value [6] was 2% and 0% and the “Population Membrane Permeable-Phenotype (%)” value [6] was 5% and 4%. For the same compound, the “Population Mitochondria Different-Phenotype (%)” value [6] was 1% and 3%, the “Population Mitotic Cells (%)” value [6] was 10% and 14% and the “Population Normal (%)” value [6] was 97% and 99%. The “Population Pyknosed Nuclei (%)” value [6] was 8% and 6%, the “Population Tubulin-Different-Phenotype (%)” value [6] was 2% and 3% and the “Total Cell Count” value [6] was 462 and 231.
`CC(C)c1noc(N2CCC(COc3ccc(-c4ccc(S(C)(=O)=O)cc4)nc3)CC2)n1` [GSK-1292263] was tested, and the “Population Apoptotic (%)” value [1] was 72% and 100%, the “Population Fragmented Nuclei (%)” value [1] was 27% and 16% and the “Population Healthy Nuclei (%)” value [1] was 62% and 77%. The “Population Hoechst High Intensity Objects (%)” value [1] was 2% and 1%, the “Population Membrane Permeable-Phenotype (%)” value [1] was 3% and 4% and the “Population Mitochondria Different-Phenotype (%)” value [1] was 2% and 0%. For the same compound, the “Population Normal (%)” value [1] was 97% and 98%, the “Population Pyknosed Nuclei (%)” value [1] was 10% and 5% and the “Population Tubulin-Different-Phenotype (%)” value [1] was 0% and 2%. The “Total Cell Count” value [1] was 177 and 114, the “Population Apoptotic (%)” value [2] was 90% and 100% and the “Population Fragmented Nuclei (%)” value [2] was 31% and 20%. For the same compound, the “Population Healthy Nuclei (%)” value [2] was 60% and 73%, the “Population Hoechst High Intensity Objects (%)” value [2] was 2% and 0% and the “Population Membrane Permeable-Phenotype (%)” value [2] was 10%. The “Population Mitochondria Different-Phenotype (%)” value [2] was 6% and 8%, the “Population Mitotic Cells (%)” value [2] was 10% and 0% and the “Population Normal (%)” value [2] was 97% and 100%. For the same compound, the “Population Pyknosed Nuclei (%)” value [2] was 7% and 5%, the “Population Tubulin-Different-Phenotype (%)” value [2] was 6% and the “Total Cell Count” value [2] was 262 and 134. For the same compound, the “Population Apoptotic (%)” value [3] was 63% and 66%, the “Population Fragmented Nuclei (%)” value [3] was 32% and 15% and the “Population Healthy Nuclei (%)” value [3] was 57% and 77%. The “Population Hoechst High Intensity Objects (%)” value [3] was 1% and 0%, the “Population Membrane Permeable-Phenotype (%)” value [3] was 5% and 2% and the “Population Mitochondria Different-Phenotype (%)” value [3] was 2%. The “Population Mitotic Cells (%)” value [3] was 36% and 33%, the “Population Normal (%)” value [3] was 98% and 99% and the “Population Pyknosed Nuclei (%)” value [3] was 9% and 6%. For the same compound, the “Population Tubulin-Different-Phenotype (%)” value [3] was 3% and 1%, the “Total Cell Count” value [3] was 236 and 145 and the “Population Apoptotic (%)” value [4] was 92% and 66%. For the same compound, the “Population Fragmented Nuclei (%)” value [4] was 25% and 15%, the “Population Healthy Nuclei (%)” value [4] was 65% and 75% and the “Population Hoechst High Intensity Objects (%)” value [4] was 0% and 2%. For the same compound, the “Population Membrane Permeable-Phenotype (%)” value [4] was 10% and 6%, the “Population Mitochondria Different-Phenotype (%)” value [4] was 3% and 5% and the “Population Normal (%)” value [4] was 99% and 97%. The “Population Pyknosed Nuclei (%)” value [4] was 9% and 8%, the “Population Tubulin-Different-Phenotype (%)” value [4] was 3% and 2% and the “Total Cell Count” value [4] was 284 and 143. The “Population Apoptotic (%)” value [5] was 77% and 90%, the “Population Fragmented Nuclei (%)” value [5] was 23% and 15% and the “Population Healthy Nuclei (%)” value [5] was 69% and 74%. For the same compound, the “Population Hoechst High Intensity Objects (%)” value [5] was 2% and 1%, the “Population Membrane Permeable-Phenotype (%)” value [5] was 3% and 6% and the “Population Mitochondria Different-Phenotype (%)” value [5] was 3% and 2%. The “Population Mitotic Cells (%)” value [5] was 22% and 10%, the “Population Normal (%)” value [5] was 97% and 98% and the “Population Pyknosed Nuclei (%)” value [5] was 6% and 10%. The “Population Tubulin-Different-Phenotype (%)” value [5] was 2% and 1%, the “Total Cell Count” value [5] was 339 and 201 and the “Population Apoptotic (%)” value [6] was 87% and 83%. The “Population Fragmented Nuclei (%)” value [6] was 22% and 12%, the “Population Healthy Nuclei (%)” value [6] was 68% and 77% and the “Population Hoechst High Intensity Objects (%)” value [6] was 4% and 1%. The “Population Membrane Permeable-Phenotype (%)” value [6] was 6% and 5%, the “Population Mitochondria Different-Phenotype (%)” value [6] was 2% and 4% and the “Population Mitotic Cells (%)” value [6] was 12% and 16%. The “Population Normal (%)” value [6] was 95% and 98%, the “Population Pyknosed Nuclei (%)” value [6] was 9% and the “Population Tubulin-Different-Phenotype (%)” value [6] was 2% and 4%. The “Total Cell Count” value [6] was 354 and 189.
